Source: PubChem (several laboratories)
APJ antag – APJ receptor antagonism; CHO-K1 APJ beta-arrestin complementation, luminescence; 330,000 compounds, 0.32% hits; inhibition, % at 20 µM;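 active = inhibition above about 40% at 20 µM, limit read from the data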;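 also: cells challenged with 10 nM apelin-13 agonist together with compound; plate controls were apelin-13 plus DMSO wells for no effect and DMSO wells lacking apelin-13 for full effect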
EBI2 block – EBI2 (human) antagonism; inhibition, % at 5 µM; 360,000 compounds, 0.81% hits; EBI2 beta-arrestin recruitment, luminescence, 7a,25-OHC stimulated; P32249; in the data active = inhibition above about 38%;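 also: enzyme fragment complementation signal reports receptor beta-arrestin coupling in cells; 0% = agonist plus DMSO wells and 100% = wells without agonist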
CCR6 antag – antagonists of human CCR6 receptor | P51684 | CHO-K1 CCR6 PathHunter beta-arrestin, luminescence, CCL20-stimulated | inhibition, % at 20 µM | 340,000 compounds, 0.49% hits | AID 493098;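 active = compounds whose inhibition of the agonist-driven luminescence signal at 20 µM reaches about 50%, limit read from the data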;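 also: cells stimulated with CCL20 at 14 nM final; plate controls were DMSO with CCL20 for no effect and DMSO without agonist for full effect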
CXCR6 block – CXCR6 (human) receptor inhibition. 360,000 compounds, 0.36% hits. inhibition, % at 20 µM. CHO-K1 PathHunter CXCR6 beta-arrestin, luminescence. AID 602244; in the data active = inhibition above about 34%, passing the limit was not always enough;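 also: antagonist mode with CXCL16 agonist at 10 nM final; 0% = 10 nM CXCL16 with DMSO and 100% = unstimulated wells without agonist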
APJ agonist – agonists of human APJ apelin receptor | CHO-K1 APJ PathHunter beta-arrestin, luminescence; 0% DMSO wells, 100% apelin | AID 2520 | 330,000 compounds, 0.11% hits | P35414 | activation, % at 20 µM;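 active = activation more than six SD over the plate average, tested at 20 µM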;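 also: 0% = DMSO alone and 100% = apelin-13 at 10 nM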
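system = engineered CHO-K1 APJ arrestin reporter cells | input = 1000 cells per well | timing = overnight seeding, 90 min compound at 25 °C, 1 h detection | measured by = enzyme-fragment complementation luminescence | read-out = beta-arrestin recruitment to APJ as agonist activity, luminescent signal | control set = negative DMSO alone, positive Apelin-13 at 10 nM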
HTR2A ag – mouse HTR2A agonism via beta-arrestin recruitment. AID 624169. CHO-K1 mHTR2A beta-arrestin complementation, luminescence; percent of 30 µM serotonin response. 360,000 compounds, 0.66% hits. P35363. activation, % at 7.6 µM;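 active = activation above a run cutoff, the mean activation of all tested compounds plus 3 SD, cut at about 14% in these data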;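 also: 0% = plate median of compound wells and 100% = 30 µM serotonin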
OPRM1 ag – OPRM1 agonism in mouse HTR2A counterscreen; shares compounds with HTR2A ag; U2OS OPRM1 beta-arrestin PathHunter, luminescence; DMSO 0%, DAMGO 9.3 µM 100%; activation, % at 9.3 µM; 2,300 compounds, 5.3% hits; AID 624380;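 active = mean activation above the mean of DMSO-only wells plus 3 SD, cut at about 0.5% in these data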
Target sequence (P35372 whole entry, looked up): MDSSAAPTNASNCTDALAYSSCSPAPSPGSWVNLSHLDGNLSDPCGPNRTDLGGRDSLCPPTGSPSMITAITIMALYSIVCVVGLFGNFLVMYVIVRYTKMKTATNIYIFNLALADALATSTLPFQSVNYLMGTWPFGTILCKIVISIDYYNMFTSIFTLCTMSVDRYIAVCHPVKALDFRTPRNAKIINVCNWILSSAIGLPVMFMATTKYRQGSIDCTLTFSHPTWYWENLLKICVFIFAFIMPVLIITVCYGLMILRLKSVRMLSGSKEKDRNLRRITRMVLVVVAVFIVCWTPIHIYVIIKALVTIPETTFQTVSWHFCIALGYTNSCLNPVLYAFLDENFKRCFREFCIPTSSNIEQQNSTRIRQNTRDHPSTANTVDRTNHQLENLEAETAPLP
HTR2A ag conf – mouse HTR2A agonism confirmed; activation, % at 7.6 µM; shares compounds with HTR2A ag; 2,300 compounds, 19% hits; CHO-K1 PathHunter beta-arrestin recruitment, luminescence; DMSO 0%, 30 µM serotonin 100%;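 active = mean activation across triplicates above the hit threshold derived in the original primary screen, cut at about 15% in these data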
Numbers without * were called inactive; · = no result shown. Shown are actives, neighbours in structure and some others; about 2.2% of the full set was active somewhere.

SMILES	APJ antag	EBI2 block	CCR6 antag	CXCR6 block	APJ agonist	HTR2A ag	OPRM1 ag	HTR2A ag conf
CCn1cc(C(=O)N2CCN(c3ccccc3F)CC2)c(=O)c2ccc(C)nc21	-43	-7	5	4	-2	15*	-1	-2
COc1ccccc1N(C)S(=O)(=O)c1ccc(C(=O)N(C)Cc2cccc(F)c2)cc1	·	6	·	0	·	-8	·	·
Nc1ncnc2c1ncn2[C@@H]1O[C@H](CO)[C@@H](O)[C@H]1O	-12	7	0	-6	-3	28*	-1	-2
CCC1(CC)C(=O)NC(=S)N=C1N	·	-13	-2	-4	·	21*	0	1
Cc1nnc(SCc2cc(=O)[nH]c(=S)[nH]2)s1	-7	-10	3	-5	-2	16*	0	-4
CCCCN(CCCC)S(=O)(=O)c1ccc(SCC(=O)OCC)c([N+](=O)[O-])c1	-7	-6	22	12	5	-2	·	·
Cc1ccc(NC(=O)C2CCCN2C(=O)OCc2ccccc2)cc1F (stereo not given)	12	-15	25	-4	2	15*	0	-5
CC(O)/C=C/c1ccc2ccccc2n1 (stereo not given)	5	10	1	-11	3	19*	0	1
COCCNc1nc(NCc2cc(-c3ccc(OC)cc3)no2)c2sccc2n1	·	-5	·	12	·	-10	·	·
Cc1cccc(C)c1-n1nnnc1C1c2ccccc2C(=O)N1CCCn1ccnc1 (stereo not given)	·	-5	·	1	·	0	·	·
COc1cc(/C=C/C(=O)c2ccc3c(c2)OCCO3)cc(Br)c1OCC(=O)N(C)C	12	-50	37	16	3	18*	-1	-6
O=C(NCc1ccccc1)C(C1CC1)n1c(=O)c(-c2cc3ccccc3[nH]2)nc2ccccc21 (stereo not given)	·	-6	·	·	·	15*	0	2
Cc1ccc(NC(=S)NNC(=S)Nc2cccc(C(F)(F)F)c2)cc1	-6	28	27	12	0	-7	·	·
COc1ccc(C(=O)/C=C/c2ccc(OC3CSC3)cc2)cc1OC	4	21	17	4	0	-4	·	·
CCN(CC(=O)Nc1ccc2c(c1)OCCO2)C(=O)CC(NC(C)=O)c1ccccc1 (stereo not given)	-2	9	10	-4	-3	18*	-1	-3
CCN(c1ccc(OC)cc1)S(=O)(=O)c1ccc2c(c1)CCN2C(=O)CCC(=O)O	2	12	7	1	-1	14*	0	0
O=C(Nc1nc2ccccc2s1)c1ccc(N2CCCCC2)c([N+](=O)[O-])c1	24	21	37	18	-3	49*	-1	18*
O=C(CSc1nnc(CNc2ccc(F)cc2)o1)N1c2ccccc2Sc2ccccc21	-5	43	0	-4	1	-7	·	·
COC(=O)CSc1ccc(S(=O)(=O)N2CCC(C)CC2)cc1[N+](=O)[O-]	-35	-5	7	-8	0	17*	0	-4
CCS(=O)(=O)N1CCC(C(=O)NCCCN2CCN(c3ccccc3F)CC2)CC1	18	-8	-5	0	-2	16*	-1	54*
CCCCN(C=O)c1c(CC)nc2ccc(C(=O)NCCc3ccccn3)cn12	·	-18	·	-4	·	-2	·	·
Cc1cccc(C)c1NC(=O)C1(C)CSCC(=O)N1CCc1c[nH]c2ccccc12 (stereo not given)	·	13	·	·	·	-5	·	·
Cc1cc(C)cc(C(O)c2ncc(-c3ccc(F)cc3)[nH]2)c1 (stereo not given)	·	0	·	-2	·	0	·	·
CC(C)(C)N(Cc1ccc2c(c1)OCO2)C(=O)/C=C\S(=O)c1ccccc1 (stereo not given)	·	10	6	-6	·	19*	-1	2
CCCCNC(=O)C(=O)Nc1cc2c3c(c1)CCC(=O)N3CCC2	16	-1	14	0	-2	15*	-1	-4
SMILES	APJ antag	EBI2 block	CCR6 antag	CXCR6 block	APJ agonist	HTR2A ag	OPRM1 ag	HTR2A ag conf
CCN1CCN(C(=O)c2c(-c3ccccc3)noc2C)CC1	-2	3	18	6	2	17*	0	1
COc1cc(C=C2C(=O)OC(c3ccccc3)OC2=O)cc(Br)c1O (stereo not given)	5	-2	16	5	0	2	·	·
O=C(NNc1cc(N2CCCC2)nc(N2CCCC2)n1)c1ccc([N+](=O)[O-])cc1	20	5	28	14	2	-1	·	·
O=[N+]([O-])c1cccc(CN2CCN(c3ncccn3)CC2)c1	-11	6	13	7	-3	15*	0	59*
COC(=O)[C@@]12C[C@@H](CC(=O)NCc3ccccc3)C(=O)N(Cc3ccccc3)C1=CCC(C)(C)C2	·	10	·	·	·	-1	·	·
Cc1cc(C(C)(C)C)cc(C)c1CC1=NCCN1	1	3	19	-5	-4	24*	-1	24*
CCOC(=O)C1=CCCN(S(=O)(=O)c2ccc(C)cc2)C1	·	-6	·	0	·	3	·	·
CN(c1ccccc1C(=O)Nc1ccccc1C(=O)NCc1ccco1)S(C)(=O)=O	0	1	32	-4	-4	14*	-1	-5
CCOC(=O)[C@]12CCC=C1N(CCC1=CCCCC1)C(=O)[C@H](CC(=O)NCCCCc1ccccc1)C2	·	11	·	8	·	-7	·	·
COc1ccccc1CN1CC(C(=O)NCc2cc(C)on2)CCC1=O (stereo not given)	2	-2	-13	-9	-4	16*	0	2
CN(C)c1ccc(-c2csc(C(O)c3cccc(Cl)c3)n2)cc1 (stereo not given)	·	-5	·	-6	·	2	·	·
COc1ccc(NC(=O)c2cc(-c3sc(NC(=O)c4ccccc4)nc3C)n(-c3ccc(Br)cc3)n2)cc1	·	-1	·	·	·	-6	·	·
CCOc1ccc(OCC(=O)NCc2n[nH]c(=O)c3ccccc23)cc1	12	12	6	-3	-6	16*	-1	-1
Cc1cc(C(=O)OCC(=O)c2ccc(Cl)c([N+](=O)[O-])c2)c2cccc(C)c2n1	11	3	45	26	-5	0	·	·
Cc1ccc(-c2nc3c(c(SCC(=O)N4CCOCC4)n2)COC(C)(C)C3)cc1	-12	5	10	1	-3	20*	0	-3
O=C(CCc1ccccc1)NC1CCSC1=O (stereo not given)	18	5	13	-4	-1	2	·	·
